# Active and inactive are the calls of the source. No cut-off for these calls is given here.
# Key:
# [1] = tested on: Escherichia coli; experiment: Antibacterial activity against Escherichia coli ATCC 35218; type: functional
# [2] = tested on: Bacillus subtilis; experiment: Antibacterial activity against Bacillus subtilis ATCC 6633; type: functional
# [3] = tested on: Aspergillus niger; experiment: Antifungal activity against Aspergillus niger ATCC 16404; type: functional
# [4] = tested on: Staphylococcus aureus; experiment: Antibacterial activity against Staphylococcus aureus ATCC 6538; type: functional
# [5] = tested on: Trichophyton rubrum; experiment: Antifungal activity against Trichophyton rubrum ATCC 10218
# [6] = tested on: Pseudomonas aeruginosa; experiment: Antibacterial activity against Pseudomonas aeruginosa ATCC 2785; type: functional
# [7] = tested on: Candida albicans; experiment: Antifungal activity against Candida albicans ATCC 10231; type: functional
# [8] = tested on: AGS; experiment: Inhibition of Escherichia coli-stimulated IL-8 production in human AGS cells at 15 to 60 umol/L after 12 hrs by ELISA; type: functional, cell-based
# Summary of the method: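 AGS gastric mucosal cells stimulated with Escherichia coli water extract to induce IL-8 production, with agent added at 15, 30 and 60 μmol L⁻¹. IL-8 released was measured in pg mL⁻¹ and compared with extract-stimulated control. Values are means ± SEM of 3–5 experiments.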
# [9] = Inhibition of Escherichia coli FabH expressed after 25 mins by liquid scintillation counting
# [10] = tested on: AGS; experiment: Cytotoxicity against human AGS cells at 15 to 60 umol/L after 48 hrs by MTT assay; type: cell-based
# Summary of the method: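 AGS gastric cells incubated with test agent at serial concentrations of 15, 30 and 60 μmol L⁻¹. Viability read by MTT assay 48 h later. Values are means ± SEM of 4–6 experiments.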
Structure (SMILES),MIC [1],MIC [2],MIC [3],MIC [4],MIC [5],MIC [6],MIC [7],inhibition [8],IC50 [9],Activity [10]
O=[N+]([O-])c1ccc(/N=C(/Cc2ccc(F)cc2)c2ccc(O)c(O)c2)cc1,25 mg/L,50 mg/L,> 50 mg/L,50 mg/L,> 50 mg/L,25 mg/L,> 50 mg/L,,,
O=C(Cc1ccc(F)cc1)c1ccc(O)cc1O,,,> 50 mg/L,,> 50 mg/L,,> 50 mg/L,,,
Cc1ccc(/N=C(/Cc2ccc(F)cc2)c2ccc(O)c(O)c2O)cc1,50 mg/L,50 mg/L,> 50 mg/L,50 mg/L,> 50 mg/L,50 mg/L,> 50 mg/L,inactive,,
Oc1ccc(/C(Cc2ccc(Cl)cc2)=N\c2ccc(Br)cc2)c(O)c1,3.12 mg/L,12.5 mg/L,> 50 mg/L,25 mg/L,> 50 mg/L,3.12 mg/L,> 50 mg/L,,9.1 µM,
Oc1ccc(/C(Cc2ccc(F)cc2)=N\c2ccc(Br)cc2)c(O)c1,3.12 mg/L,50 mg/L,> 50 mg/L,50 mg/L,> 50 mg/L,6.25 mg/L,> 50 mg/L,,8.3 µM,
Cc1ccc(/N=C(/Cc2ccc(F)cc2)c2ccc(O)cc2O)cc1,25 mg/L,25 mg/L,> 50 mg/L,25 mg/L,> 50 mg/L,25 mg/L,> 50 mg/L,,35.3 µM,
Cc1ccc(/N=C(/Cc2ccc(Cl)cc2)c2ccc(O)c(O)c2)cc1,25 mg/L,50 mg/L,> 50 mg/L,50 mg/L,> 50 mg/L,50 mg/L,> 50 mg/L,,,
O=[N+]([O-])c1ccc(/N=C(/Cc2ccc(F)cc2)c2ccc(O)cc2O)cc1,6.25 mg/L,50 mg/L,> 50 mg/L,50 mg/L,> 50 mg/L,12.5 mg/L,> 50 mg/L,,28.7 µM,
Cc1ccc(/N=C(/Cc2ccc(Cl)cc2)c2ccc(O)cc2O)cc1,12.5 mg/L,25 mg/L,> 50 mg/L,12.5 mg/L,> 50 mg/L,12.5 mg/L,> 50 mg/L,,15.1 µM,
O=[N+]([O-])c1ccc(/N=C(/Cc2ccc(Cl)cc2)c2ccc(O)c(O)c2O)cc1,50 mg/L,50 mg/L,> 50 mg/L,50 mg/L,> 50 mg/L,50 mg/L,> 50 mg/L,,,
O=C(Cc1ccc(Cl)cc1)c1ccc(O)c(O)c1,,,> 50 mg/L,,> 50 mg/L,,> 50 mg/L,,,
Oc1ccc(/N=C(/Cc2ccc(Cl)cc2)c2ccc(O)cc2O)cc1,6.25 mg/L,25 mg/L,> 50 mg/L,> 50 mg/L,> 50 mg/L,12.5 mg/L,> 50 mg/L,,20.5 µM,
Oc1ccc(/N=C(/Cc2ccc(F)cc2)c2ccc(O)c(O)c2)cc1,50 mg/L,25 mg/L,> 50 mg/L,50 mg/L,> 50 mg/L,50 mg/L,> 50 mg/L,,,
Oc1ccc(/N=C(/Cc2ccc(Cl)cc2)c2ccc(O)c(O)c2O)cc1,25 mg/L,50 mg/L,> 50 mg/L,25 mg/L,> 50 mg/L,50 mg/L,> 50 mg/L,,,
Oc1ccc(/C(Cc2ccc(F)cc2)=N\c2ccc(Cl)cc2)c(O)c1O,12.5 mg/L,50 mg/L,> 50 mg/L,50 mg/L,> 50 mg/L,12.5 mg/L,> 50 mg/L,,,
Oc1ccc(/C(Cc2ccc(F)cc2)=N\c2ccc(Cl)cc2)cc1O,6.25 mg/L,25 mg/L,> 50 mg/L,25 mg/L,> 50 mg/L,6.25 mg/L,> 50 mg/L,,,
O=[N+]([O-])c1ccc(/N=C(/Cc2ccc(Cl)cc2)c2ccc(O)c(O)c2)cc1,25 mg/L,25 mg/L,> 50 mg/L,12.5 mg/L,> 50 mg/L,25 mg/L,> 50 mg/L,,,
CC1(C)S[C@@H]2[C@H](NC(=O)Cc3ccccc3)C(=O)N2[C@H]1C(=O)O [PENICILLIN G],6.25 mg/L,1.56 mg/L,,1.56 mg/L,,6.25 mg/L,,,,
Oc1ccc(/C(Cc2ccc(Cl)cc2)=N\c2ccc(Br)cc2)c(O)c1O,12.5 mg/L,50 mg/L,> 50 mg/L,50 mg/L,> 50 mg/L,25 mg/L,> 50 mg/L,,,
CC(=O)Oc1ccccc1C(=O)O [ASPIRIN],,,,,,,,Active,,Non-toxic
